Results from ChEMBL document CHEMBL4334504 (J Med Chem, 2019).
Values after ≈ are worked out from the molar mass of the structure shown. Active and inactive are the calls of the source. The calls are words filed in the database; no cut-off is given here.

Tests used:
[1] = Drug level in CDI patient plasma at 200 mg, po administered every 12 hrs for 10 days and measured 3 to 5 hrs post last dose by LC-MS/MS analysis; type: ADME, organism-based; conditions: human, in vivo
[2] = Effect on growth of Lactobacillus crispatus JV-V01 HM 103 measured after 48 hrs in 5% CO2 by CLSI method; conditions: lactobacillus crispatus jv-v01, 48 h
[3] = Effect on growth of Lactobacillus gasseri EX336960VC03 HM 400 measured after 48 hrs in 5% CO2 by CLSI method; conditions: lactobacillus gasseri ex336960vc03, 48 h
[4] = tested on: Clostridioides difficile; assay: Antibacterial activity against Clostridium difficile 4118 ATCC BAA 1870 assessed as bacterial growth inhibition incubated for 48 hrs under anaerobic condition by CLSI protocol-based assay; type: functional; conditions: 4118 ATCC BAA 1870, 48 h
In short: (§1)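 Broth microdilution following CLSI guidance. Strains pre-grown anaerobically on BHIS agar (BHI plus yeast extract, vitamin K1, hemin) at 37 °C for 48 h. ~10^5 CFU/mL in BHIS broth added to serial compound dilutions. Incubated anaerobically at 37 °C for 48 h. MIC is the lowest concentration showing visible growth inhibition.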

[5] = tested on: Clostridioides difficile; assay: Antibacterial activity against Clostridium difficile VPI 10463 ATCC 43255 assessed as bacterial growth inhibition incubated for 48 hrs under anaerobic condition by CLSI protocol based assay; type: functional; conditions: ATCC 43255 VPI 10463, 48 h; in short: as §1
[6] = tested on: Bifidobacterium bifidum; assay: Effect on growth of Bifidobacterium bifidum 212A ATCC 11863 measured after 48 hrs in anerobic conditions by CLSI method; type: organism-based; conditions: in vivo
[7] = tested on: Lacticaseibacillus paracasei; assay: Effect on growth of Lactobacillus casei ATCC 334 measured after 48 hrs in 5% CO2 by CLSI method
[8] = tested on: Clostridioides difficile; assay: Bactericidal activity against Clostridium difficile 4118 ATCC BAA 1870 assessed as reduction in bacterial colony forming units at 8 fold MIC preincubated followed by re-plating on BHIS agar plate and measured after 24 hrs under anaerobic condition by time-kill assay; type: functional, organism-based

For `CCc1c(Cl)c(O)c(Cl)c(O)c1C(=O)O[C@H]1[C@H](O)[C@H](OC)[C@H](OC/C2=C\C=C\C[C@H](O)/C(C)=C/[C@H](CC)[C@@H](O[C@@H]3OC(C)(C)[C@@H](OC(=O)C(C)C)[C@H](O)[C@@H]3O)/C(C)=C/C(C)=C/C[C@@H]([C@@H](C)O)OC2=O)O[C@@H]1C` [FIDAXOMICIN], the Cp [1] was 25 to 50 ng/mL, the MIC [2] was 30 µM (≈ 31.7 µg/mL) and the MIC [3] was “<= 2 uM”. For the same molecule, the MIC [4] was 0.1 µM (≈ 0.106 µg/mL), the MIC [5] was 0.1 µM (≈ 0.106 µg/mL) and the MIC [6] was over 242 µM. For the same molecule, the MIC [7] was over 242 µM and the Activity [8] was “Active”.
